The MIC is the lowest concentration that inhibits growth of the organism. A high value points to a less susceptible organism.

Common to all, as to type: functional
Assay [1] has as its system Escherichia coli. Briefly: Antibacterial activity against Escherichia coli at 100 ug after 24 hrs by agar disc-diffusion method. Conditions: read-out: IZ. In a few lines:
(§1)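 Agar disc diffusion on nutrient agar with bacterial strains from NCIM, Pune. Sterile 6 mm filter-paper discs were wetted with compound in DMSO and placed on plates already inoculated with each organism. Plates were incubated at 37 °C, and the diameter of the growth-inhibition zone was measured after 24 h.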

Assay [2] deals with Bacillus subtilis. Briefly: Antibacterial activity against Bacillus subtilis at 200 ug after 24 hrs by agar disc-diffusion method. Conditions: read-out: IZ. In a few lines:
as §1
In general terms: Agar diffusion results depend on both activity and mobility in agar.

Assay [3] concerns Staphylococcus aureus. Briefly: Antibacterial activity against Staphylococcus aureus after 24 hrs by microdilution susceptibility method. In a few lines: (§2)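 Microdilution susceptibility test on bacterial strains from NCIM, Pune. Microorganism suspensions were inoculated into wells containing the compound and incubated at 36 °C for 24 h. MIC was taken as the lowest concentration showing no turbidity, meaning complete inhibition of visible growth.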
(In broth dilution the organism is exposed to a series of concentrations in liquid medium.)

Assay [4] concerns Curvularia lunata. Briefly: Antifungal activity against Curvularia lunata after 48 hrs by microdilution susceptibility method. The method in brief:
(§3)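 Broth microdilution with fungi from NCIM, Pune. Fungal suspensions were added to wells containing the compound and incubated at 36 °C for 48 h. MIC was recorded as the lowest concentration with no turbidity, that is, no visible growth.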

The subject of assay [5] is Escherichia coli. Briefly: Antibacterial activity against Escherichia coli after 24 hrs by microdilution susceptibility method. The method in brief: as §2
The subject of assay [6] is Klebsiella pneumoniae. Briefly: Antibacterial activity against Klebsiella pneumoniae at 100 ug after 24 hrs by agar disc-diffusion method. Conditions: read-out: IZ. In a few lines:
as §1

Assay [7] relates to Bacillus subtilis. Briefly: Antibacterial activity against Bacillus subtilis after 24 hrs by microdilution susceptibility method. The method in brief:
as §2

Assay [8] relates to Aspergillus niger. Briefly: Antifungal activity against Aspergillus niger at 100 ug after 48 hrs by agar disc-diffusion method. Conditions: read-out: IZ. The method in brief: (§4)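 Fungal strains from NCIM, Pune, were tested by disc diffusion on nutrient agar. Sterile 6 mm paper discs moistened with the compound solution in DMSO were placed on plates pre-inoculated with each fungus. Plates were incubated at 37 °C, and the inhibition-zone diameter was read after 48 h.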

The test system of assay [9] is Escherichia coli. Briefly: Antibacterial activity against Escherichia coli at 200 ug after 24 hrs by agar disc-diffusion method. Conditions: read-out: IZ. The method in brief:
as §1

Assay [10] has as its system Fusarium solani. Briefly: Antifungal activity against Fusarium solani after 48 hrs by microdilution susceptibility method. The method in brief:
as §3

Assay [11] deals with Klebsiella pneumoniae. Briefly: Antibacterial activity against Klebsiella pneumoniae after 24 hrs by microdilution susceptibility method. The method in brief:
as §2

For assay [12], the system named is Staphylococcus aureus. Briefly: Antibacterial activity against Staphylococcus aureus at 100 ug after 24 hrs by agar disc-diffusion method. Conditions: read-out: IZ. In a few lines:
as §1

Assay [13] relates to Fusarium solani. Briefly: Antifungal activity against Fusarium solani at 200 ug after 48 hrs by agar disc-diffusion method. Conditions: read-out: IZ. The method in brief: as §4
In assay [14] the test system is Curvularia lunata. Briefly: Antifungal activity against Curvularia lunata at 200 ug after 48 hrs by agar disc-diffusion method. Conditions: read-out: IZ. The method in brief: as §4
Assay [15] deals with Fusarium solani. Briefly: Antifungal activity against Fusarium solani at 100 ug after 48 hrs by agar disc-diffusion method. Conditions: read-out: IZ. In a few lines:
as §4

Assay [16] deals with Klebsiella pneumoniae. Briefly: Antibacterial activity against Klebsiella pneumoniae at 200 ug after 24 hrs by agar disc-diffusion method. Conditions: read-out: IZ. The method in brief: as §1
The test system of assay [17] is Bacillus subtilis. Briefly: Antibacterial activity against Bacillus subtilis at 100 ug after 24 hrs by agar disc-diffusion method. Conditions: read-out: IZ. In a few lines: as §1
Assay [18] relates to Aspergillus niger. Briefly: Antifungal activity against Aspergillus niger after 48 hrs by microdilution susceptibility method. The method in brief:
as §3

Assay [19] has as its system Aspergillus niger. Briefly: Antifungal activity against Aspergillus niger at 200 ug after 48 hrs by agar disc-diffusion method. Conditions: read-out: IZ. In a few lines: as §4
In assay [20] the test system is Curvularia lunata. Briefly: Antifungal activity against Curvularia lunata at 100 ug after 48 hrs by agar disc-diffusion method. Conditions: read-out: IZ. In a few lines: as §4
The subject of assay [21] is Staphylococcus aureus. Briefly: Antibacterial activity against Staphylococcus aureus at 200 ug after 24 hrs by agar disc-diffusion method. Conditions: read-out: IZ. The method in brief:
as §1

Converted amounts (≈) assume the structure as drawn.

For `Nn1c(S)nnc1CS(=O)(=O)C1=NNC[C@@H]1c1ccccc1`, the zone of inhibition at 100 µg/disc in the assay on Escherichia coli [1] was determined as 22 mm; with Klebsiella pneumoniae [6] it was 21 mm; with Aspergillus niger [8] it was 36 mm; in the assay with Staphylococcus aureus [12], 28 mm; in the assay with Fusarium solani [15], 39 mm; in the assay on Bacillus subtilis [17], 31 mm. Further, the zone of inhibition at 100 µg/disc in the assay on Curvularia lunata [20] stood at 37 mm. Besides, the zone of inhibition at 200 µg/disc in the assay on Bacillus subtilis [2] is 33 mm; in the assay with Escherichia coli [9], 25 mm; with Fusarium solani [13] it was 44 mm; in the assay with Curvularia lunata [14], 41 mm; in the assay on Klebsiella pneumoniae [16] it was 24 mm; with Aspergillus niger [19] it was 39 mm. Moreover, in the assay with Staphylococcus aureus [21], the zone of inhibition at 200 µg/disc came out at 30 mm. Moreover, the MIC stood at 25 µg/mL (≈ 73.9 µM) against Staphylococcus aureus [3]; 100 µg/mL (≈ 295 µM) in the assay on Curvularia lunata [4]; 50 µg/mL (≈ 148 µM) against Escherichia coli [5]; 25 µg/mL (≈ 73.9 µM) in the assay on Bacillus subtilis [7]; 100 µg/mL (≈ 295 µM) in the assay on Fusarium solani [10]; 100 µg/mL (≈ 295 µM) against Klebsiella pneumoniae [11]. Further, the MIC with Aspergillus niger [18] worked out at 100 µg/mL (≈ 295 µM).

(Values after ChEMBL document CHEMBL1156668, “Synthesis and antimicrobial activity of novel sulfone-linked bis heterocycles” (2008).)
